Measured values from ChEMBL document CHEMBL2311434, “Search for new tools to combat Gram-negative resistant bacteria among amine derivatives of 5-arylidenehydantoin” (2013).
In brackets after ≈: the same amount, converted by molar mass. Activity calls are given as the source filed them. No cut-off for these calls is given here. Peptide text beside a SMILES is read from it. * marks the point of attachment. βNA = c1ccc2cc(N*)ccc2c1

Columns and labels:
Klebsiella aerogenes [1] = test: Chemosensitization of Enterobacter aerogenes CM-64 overexpressing AcrAB-TolC assessed as decrease in chloramphenicol MIC at 63 uM relative to control; format: functional
Procedure, shortened: (§1)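 About 10^6 cells were put into 1 mL Mueller-Hinton broth with twofold serial dilutions of the antibiotic (CLSI). A fixed sub-inhibitory compound concentration was added, set without antibiotic, usually ≤1/4 MIC. Controls ran without inhibitor. Plates were read after 18 h at 37 °C. MICs are the means of three independent determinations. Activity gain = MIC without compound / MIC with compound.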

Klebsiella aerogenes [2] = test: Antibacterial activity against Enterobacter aerogenes CM-64 overexpressing AcrAB-TolC assessed as growth inhibition after 18 hrs by CLSI broth dilution method; format: functional; conditions: CM-64, 18 h
Procedure, shortened: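 Intrinsic MIC of each compound with no antibiotic added. About 10^6 cells were inoculated into 1 mL Mueller-Hinton broth with twofold serial dilutions, following CLSI guidelines. Plates were read after 18 h at 37 °C, in triplicate. MIC is the mean of three independent determinations.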

Klebsiella aerogenes [3] = test: Chemosensitization of Enterobacter aerogenes CM-64 overexpressing AcrAB-TolC assessed as decrease in nalidixic acid MIC at 63 uM relative to control; format: functional; procedure, shortened: as §1
Klebsiella aerogenes [4] = test: Chemosensitization of Enterobacter aerogenes CM-64 overexpressing AcrAB-TolC assessed as decrease in sparfloxacin MIC at 63 uM relative to control; format: functional; procedure, shortened: as §1
Klebsiella aerogenes [5] = test: Chemosensitization of wild type Enterobacter aerogenes ATCC 13048 assessed as decrease in nalidixic acid MIC at 63 uM relative to control; format: functional
Procedure, shortened: (§2)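 Antibiotic MIC by CLSI broth dilution: about 10^6 cells in 1 mL Mueller-Hinton broth with twofold antibiotic dilutions, 18 h at 37 °C, in triplicate. Compound held at a fixed sub-inhibitory level (≤MIC/4) set without antibiotic. Controls ran without inhibitor and without antibiotic. PAβN 50 µM served as reference. Activity gain = MIC without compound / MIC with compound. MICs are the mean of three determinations.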

Klebsiella aerogenes [6] = test: Antibacterial activity against wild type Enterobacter aerogenes ATCC 13048 assessed as growth inhibition after 18 hrs by CLSI broth dilution method; format: functional; conditions: ATCC 13048, 18 h
Procedure, shortened: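 Broth dilution per CLSI in Mueller-Hinton broth, about 10^6 cells per 1 mL, read after 18 h at 37 °C. The compound alone, with no antibiotic, against reference strain ATCC 13048. MIC is the mean of three independent determinations.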

Klebsiella aerogenes [7] = test: Chemosensitization of wild type Enterobacter aerogenes ATCC 13048 assessed as decrease in sparfloxacin MIC at 63 uM relative to control; format: functional, organism-based; procedure, shortened: as §1
Klebsiella aerogenes [8] = test: Chemosensitization of wild type Enterobacter aerogenes ATCC 13048 assessed as decrease in nalidixic acid MIC at 100 uM relative to control; format: functional; procedure, shortened: as §1
Klebsiella aerogenes [9] = test: Chemosensitization of Enterobacter aerogenes CM-64 overexpressing AcrAB-TolC assessed as decrease in nalidixic acid MIC at 100 uM relative to control; format: functional, organism-based; procedure, shortened: as §1
Klebsiella aerogenes [10] = test: Chemosensitization of Enterobacter aerogenes CM-64 overexpressing AcrAB-TolC assessed as decrease in sparfloxacin MIC at 100 uM relative to control; format: functional, organism-based; procedure, shortened: as §1
Klebsiella aerogenes [11] = test: Chemosensitization of Enterobacter aerogenes CM-64 overexpressing AcrAB-TolC assessed as decrease in sparfloxacin MIC at 200 uM relative to control; format: functional; procedure, shortened: as §1
Klebsiella aerogenes [12] = test: Chemosensitization of Enterobacter aerogenes CM-64 overexpressing AcrAB-TolC assessed as decrease in nalidixic acid MIC at 200 uM relative to control; format: functional; procedure, shortened: as §1
Klebsiella aerogenes [13] = test: Chemosensitization of wild type Enterobacter aerogenes ATCC 13048 assessed as decrease in nalidixic acid MIC at 200 uM relative to control; format: functional; procedure, shortened: as §1
Klebsiella aerogenes [14] = test: Chemosensitization of wild type Enterobacter aerogenes ATCC 13048 assessed as decrease in chloramphenicol MIC at 63 uM relative to control; format: functional, organism-based; procedure, shortened: as §2
Klebsiella aerogenes [15] = test: Chemosensitization of wild type Enterobacter aerogenes ATCC 13048 assessed as decrease in […] at 50 uM relative to control; format: functional, organism-based
Klebsiella aerogenes [16] = test: Chemosensitization of Enterobacter aerogenes CM-64 overexpressing AcrAB-TolC assessed as decrease in chloramphenicol MIC at 200 uM relative to control; format: functional; procedure, shortened: as §1
Klebsiella aerogenes [17] = test: Chemosensitization of wild type Enterobacter aerogenes ATCC 13048 assessed as decrease in chloramphenicol MIC at 200 uM relative to control; format: functional, organism-based; procedure, shortened: as §2
Klebsiella aerogenes [18] = test: Chemosensitization of Enterobacter aerogenes CM-64 overexpressing AcrAB-TolC assessed as decrease in nalidixic acid MIC at 100 uM relative to control

| SMILES | MIC (Klebsiella aerogenes [2]) [µM] | fold change (FC) (Klebsiella aerogenes [4]) | MIC (Klebsiella aerogenes [6]) [µM] | also measured |
| --- | --- | --- | --- | --- |
| CCN(CC)c1ccc(/C=C2\NC(=O)N(CC(O)CN3CCN(CCO)CC3)C2=O)cc1 (centres undefined) | 250 (≈ 111 µg/mL) | 4 | 125 (≈ 55.7 µg/mL) | fold change (FC) (Klebsiella aerogenes [1]): 4; fold change (FC) (Klebsiella aerogenes [3]): 4; fold change (FC) (Klebsiella aerogenes [5]): 2 |
| COc1ccc(/C=C2\NC(=O)N(CC(O)CN3CCOCC3)C2=O)cc1 (centres undefined) | > 2000 | – | > 2000 | Activity (Klebsiella aerogenes [4]): inactive |
| O=C(N[C@H](CO)[C@H](O)c1ccc([N+](=O)[O-])cc1)C(Cl)Cl [CHLORAMPHENICOL] | 256 (≈ 82.7 µg/mL) | – | 4 (≈ 1.29 µg/mL) | – |
| O=C(CN1C(=O)N/C(=C\c2ccccc2)C1=O)N1CCN(CCO)CC1 | 250 (≈ 89.6 µg/mL) | 2 | 125 (≈ 44.8 µg/mL) | fold change (FC) (Klebsiella aerogenes [1]): 2; fold change (FC) (Klebsiella aerogenes [3]): 4 |
| COc1ccc(/C=C2\NC(=O)N(CC(O)CN3CCN(CCO)CC3)C2=O)c(OC)c1 (centres undefined) | 250 (≈ 109 µg/mL) | 2 | 125 (≈ 54.3 µg/mL) | fold change (FC) (Klebsiella aerogenes [1]): 4; fold change (FC) (Klebsiella aerogenes [3]): 4 |
| COc1ccc(/C=C2\NC(=O)N(CC(O)CNC(C)C)C2=O)c(OC)c1 (centres undefined) | 250 (≈ 90.9 µg/mL) | 4 | 250 (≈ 90.9 µg/mL) | fold change (FC) (Klebsiella aerogenes [1]): 4; fold change (FC) (Klebsiella aerogenes [3]): 4; fold change (FC) (Klebsiella aerogenes [5]): 2; Activity (Klebsiella aerogenes [7]): Active |
| CCn1cc(C(=O)O)c(=O)c2ccc(C)nc21 [NALIDIXIC ACID] | 128 (≈ 29.7 µg/mL) | – | 8 (≈ 1.86 µg/mL) | – |
| COc1ccc(/C=C2\NC(=O)N(CC(O)CN3CCN(c4ccccc4)CC3)C2=O)cc1OC (centres undefined) | 500 (≈ 233 µg/mL) | – | 500 (≈ 233 µg/mL) | fold change (FC) (Klebsiella aerogenes [8]): 2; Activity (Klebsiella aerogenes [9]): Active; Activity (Klebsiella aerogenes [10]): inactive |
| COc1ccccc1N1CCN(CC(O)CN2C(=O)N/C(=C\c3ccccc3)C2=O)CC1 (centres undefined) | 1000 (≈ 437 µg/mL) | – | 500 (≈ 218 µg/mL) | Activity (Klebsiella aerogenes [11]): inactive; Activity (Klebsiella aerogenes [12]): Active; fold change (FC) (Klebsiella aerogenes [13]): 2 |
| COc1ccc(/C=C2\NC(=O)N(CC(O)CNCCCN3CCN(C)CC3)C2=O)cc1.Cl (centres undefined) | > 2000 | – | > 2000 | Activity (Klebsiella aerogenes [4]): inactive; fold change (FC) (Klebsiella aerogenes [5]): 2; Activity (Klebsiella aerogenes [7]): Active; Activity (Klebsiella aerogenes [14]): Active |
| C[C@@H]1CN(c2c(F)c(N)c3c(=O)c(C(=O)O)cn(C4CC4)c3c2F)C[C@H](C)N1 [SPARFLOXACIN] | 1 (≈ 0.392 µg/mL) | – | 0.06 (≈ 0.0235 µg/mL) | – |
| N=C(N)NCCC[C@H](NC(=O)[C@@H](N)Cc1ccccc1)C(=O)Nc1ccc2ccccc2c1 [PABETAN] (H-Phe-Arg-βNA) | 5000 (≈ 2230 µg/mL) | – | 5000 (≈ 2230 µg/mL) | Activity (Klebsiella aerogenes [15]): Active |
| COc1ccc(/C=C2\NC(=O)N(CC(O)CN3CCN(c4ccccc4OC)CC3)C2=O)cc1OC (centres undefined) | 1000 (≈ 497 µg/mL) | – | 1000 (≈ 497 µg/mL) | Activity (Klebsiella aerogenes [11]): inactive; Activity (Klebsiella aerogenes [12]): Active; fold change (FC) (Klebsiella aerogenes [16]): 2 |
| COc1ccc(/C=C2\NC(=O)N(CC(O)CN3CCCCC3)C2=O)cc1 (centres undefined) | > 2000 | – | > 2000 | – |
| COc1ccc(/C=C2\NC(=O)N(CC(O)CN3CCNCC3)C2=O)cc1.Cl.Cl (centres undefined) | > 2000 | 2 | > 2000 | – |
| COc1ccc(/C=C2\NC(=O)N(CC(O)CN3CCN(C)CC3)C2=O)cc1.Cl (centres undefined) | > 2000 | 2 | > 2000 | – |
| CCOc1ccccc1N1CCN(CC(O)CN2C(=O)N/C(=C\c3ccc(Cl)cc3)C2=O)CC1 (centres undefined) | 1000 (≈ 485 µg/mL) | – | 500 (≈ 242 µg/mL) | fold change (FC) (Klebsiella aerogenes [11]): 2; Activity (Klebsiella aerogenes [17]): Active; fold change (FC) (Klebsiella aerogenes [18]): 4 |
| CC(C)NCC(O)CN1C(=O)N/C(=C\c2ccc(Cl)cc2)C1=O (centres undefined) | 250 (≈ 84.5 µg/mL) | 4 | 250 (≈ 84.5 µg/mL) | fold change (FC) (Klebsiella aerogenes [1]): 4; Activity (Klebsiella aerogenes [3]): Active; Activity (Klebsiella aerogenes [7]): Active |
| O=C(CN1C(=O)N/C(=C\c2ccc(Br)cc2)C1=O)N1CCN(CCO)CC1 | > 1250 | – | > 1250 | fold change (FC) (Klebsiella aerogenes [3]): 4 |
| COc1ccccc1N1CCN(CC(O)CN2C(=O)N/C(=C\c3ccc(Cl)cc3)C2=O)CC1 (centres undefined) | 1000 (≈ 471 µg/mL) | – | 500 (≈ 235 µg/mL) | Activity (Klebsiella aerogenes [11]): inactive; fold change (FC) (Klebsiella aerogenes [13]): 2; fold change (FC) (Klebsiella aerogenes [18]): 4 |
| CC(C)NCC(O)CN1C(=O)N/C(=C\c2ccc(Br)cc2)C1=O (centres undefined) | > 1250 | – | > 1250 | – |
| O=C1N/C(=C\c2ccc(Cl)cc2)C(=O)N1CC(O)CN1CCN(CCO)CC1 (centres undefined) | 250 (≈ 102 µg/mL) | – | 250 (≈ 102 µg/mL) | fold change (FC) (Klebsiella aerogenes [3]): 4; Activity (Klebsiella aerogenes [4]): inactive; Activity (Klebsiella aerogenes [7]): Active |
| COc1ccc(/C=C2\NC(=O)N(CC(O)CN3CCN(C(C)=O)CC3)C2=O)cc1 (centres undefined) | > 2000 | – | > 2000 | Activity (Klebsiella aerogenes [3]): Active; Activity (Klebsiella aerogenes [4]): inactive |
